Assay results collected from several papers.
Each line is one published result; the experiments were not run side by side.
RPS6KA5 C-terminal kinase domain: Ribosomal protein S6 kinase alpha-5, C-terminal kinase domain (RPS6KA5, Homo sapiens, UniProt O75582)
RPS6KA5: Ribosomal protein S6 kinase alpha-5 (RPS6KA5, Homo sapiens, UniProt O75582)
RPS6KA5 N-terminal kinase domain: Ribosomal protein S6 kinase alpha-5, N-terminal kinase domain (RPS6KA5, Homo sapiens, UniProt O75582)

| Compound | target | test | setting | quantity | value |
| --- | --- | --- | --- | --- | --- |
| Cc1c(NC(=O)c2cc(C(N)=O)nc3cc(F)ccc23)c(C(F)(F)F)nn1Cc1ccc(C(C)(C)C)cc1 | RPS6KA5 C-terminal kinase domain | cell-free assay, competition with immobilised ligand | 1 µM | remaining binding | 89% |
| Cc1ccc(C(=O)Nc2ccc(CN3CCN(C)CC3)c(C(F)(F)F)c2)cc1C#Cc1cnc2cccnn12 | RPS6KA5 | enzyme activity, inhibitor | 23.5 nM | activity vs control | 96% |
| CCN(CC)c1ccc(C2=NNC(=O)CC2C)cc1[N+](=O)[O-] (stereo not drawn) | RPS6KA5 | enzyme activity, inhibitor | 10 µM | remaining activity | 83% |
| Cc1nc(C2CCN(C(=O)c3ccc(OC(F)(F)F)cc3N)CC2)c2ncc(N3CCN(C)CC3)cc2n1 | RPS6KA5 N-terminal kinase domain | cell-free assay, competition with immobilised ligand | 1 µM | remaining binding | 100% |
| Cc1cc(NC(=O)c2cccc3cc(-c4cccc5[nH]nc(N)c45)ccc23)ccc1F | RPS6KA5 | enzyme activity, inhibitor | 0.1 µM | activity vs control | 94% |
| Oc1ccc(-c2nc(-c3ccncc3)c(-c3ccc(F)cc3)[nH]2)cc1 | RPS6KA5 | cell-free assay | 0.5 µM | remaining signal | 107% |
| Nc1c(C(=O)NCc2ccc(C(=O)NCCCC3CCCCC3)cc2)cnn1-c1ccccc1 | RPS6KA5 N-terminal kinase domain | cell-free assay, competition with immobilised ligand | 0.1 µM | remaining binding | 94% |
| CCCS(=O)(=O)Nc1ccc(F)c(C(=O)c2c[nH]c3ncc(-c4ccc(Cl)cc4)cc23)c1F | RPS6KA5 | enzyme activity, inhibitor | 1 µM | inhibition | < 10% |
| CCc1ccccc1C(=O)Nc1n[nH]c2c(C)c(F)c(C3C(C#N)=C(C)N(C)C(C)=C3C#N)cc12 | RPS6KA5 C-terminal kinase domain | cell-free assay, competition with immobilised ligand | 1 µM | remaining binding | 90% |
| CNC(=O)c1cc(Oc2ccc(NC(=O)Nc3ccc(Cl)c(C(F)(F)F)c3)cc2)ccn1 | RPS6KA5 | enzyme activity, inhibitor | 10 µM | inhibition | 8% |
| O=C(Nc1cnn(-c2csc(C(=O)NC3COC3)c2)c1)Nc1c(F)cccc1Cl | RPS6KA5 | enzyme activity, inhibitor | 5 µM | remaining activity | 104% |
| Oc1cccc(-c2nc(N3CCOCC3)c3oc4ncccc4c3n2)c1 | RPS6KA5 | cell-free assay | 0.5 µM | remaining signal | 86.5% |
| CNc1cccc2cc(C(=O)Nc3ccc(C(=O)O)cc3)c(=O)[nH]c12 | RPS6KA5 | enzyme activity, inhibitor | 10 µM | inhibition | -7.3% |
| N[C@@H]1CCN(c2nccc(-c3cnn4ncccc34)n2)C1 | RPS6KA5 N-terminal kinase domain | binding, competition with immobilised ligand | 1 µM | remaining binding | 94% |
| Nc1nc(Nc2ccc(S(N)(=O)=O)cc2)nn1C(=O)c1c(F)cccc1F | RPS6KA5 | cell-free assay | 0.5 µM | remaining signal | 97.2% |
| Nc1nc(Nc2ccccc2)sc1C(=O)c1c(F)cccc1F | RPS6KA5 | enzyme activity, inhibitor | 10 µM | remaining activity | 87% |
| C[C@@H]1CCN(C(=O)CC#N)C[C@@H]1N(C)c1ncnc2[nH]ccc12 | RPS6KA5 | cell-free assay, inhibitor | 0.5 µM | remaining signal | 94.8% |
| CC1CCCN1c1nccc(-c2cnn3ncccc23)n1 (stereo not drawn) | RPS6KA5 N-terminal kinase domain | binding, competition with immobilised ligand | 1 µM | remaining binding | 100% |

| Compound | target | test | setting | quantity | value |
| --- | --- | --- | --- | --- | --- |
| O=C(O)[C@@H]1[C@@H](Cn2nnc3ccccc3c2=O)CC[C@H]1C(=O)c1ccc(OCCC2CCOCC2)cc1 | RPS6KA5 N-terminal kinase domain | cell-free assay, competition with immobilised ligand | 1 µM | remaining binding | 100% |
| C[C@@H]1CCN(c2nccc(-c3cnn4ncccc34)n2)C1 | RPS6KA5 C-terminal kinase domain | binding, competition with immobilised ligand | 1 µM | remaining binding | 100% |
| COc1cc2ncnc(Nc3ccc(Oc4ccccc4)c(C)c3C)c2cc1OC | RPS6KA5 | enzyme activity, inhibitor | 1 µM | inhibition | 2% |
| Oc1cccc(-c2nc(N3CCOCC3)c3oc4ncccc4c3n2)c1 | RPS6KA5 | enzyme activity, inhibitor | 10 µM | remaining activity | 105% |
| O=C1NC(=O)c2cc(Nc3ccc(F)cc3)c(Nc3ccc(F)cc3)cc21 | RPS6KA5 | cell-free assay | 0.5 µM | remaining signal | 93.6% |
| CC(C)(O)[C@H]1CC[C@H](Nc2ccc3ncc(-c4cccc(C(F)(F)F)c4)n3n2)CC1 | RPS6KA5 | enzyme activity, inhibitor | 1 µM | remaining activity | 98.9% |
| Cc1ccc(Nc2nccc(N(C)c3ccc4c(C)n(C)nc4c3)n2)cc1S(N)(=O)=O | RPS6KA5 | enzyme activity, inhibitor | 10 µM | inhibition | 36% |
| O=C(NC[C@@H]1[C@H]2CN(C(=O)OCc3cc(C(F)(F)F)cc(C(F)(F)F)c3)C[C@@H]12)c1ccc2[nH]nnc2c1 | RPS6KA5 N-terminal kinase domain | cell-free assay, competition with immobilised ligand | 1 µM | remaining binding | 100% |
| Nc1ncnc2occ(-c3ccc(NC(=O)Nc4cc(C(F)(F)F)ccc4F)cc3)c12 | RPS6KA5 N-terminal kinase domain | cell-free assay, inhibitor | 20 µM | remaining signal | 2.2% |
| O=c1nc(-c2ccccn2)sc2ccccc12 | RPS6KA5 N-terminal kinase domain | binding, competition with immobilised ligand | 1 µM | remaining binding | 94% |
| FC(F)c1nc2ccccc2n1-c1nc(N2CCOCC2)nc(N2CCOCC2)n1 | RPS6KA5 | enzyme activity, inhibitor | 10 µM | remaining activity | 89% |
| COc1cc(Nc2cnc(C#N)c(O[C@H](C)CN(C)C)n2)ncc1-c1cnn(C)c1 | RPS6KA5 | enzyme activity, inhibitor, radiometric | 1 µM | remaining activity | 86% |
| CCCOc1ccc(OC)c(F)c1C(=O)c1ccc(C(=O)N[C@@H]2CNC[C@H]2NC(=O)c2ccc3[nH]ncc3c2)cc1 | RPS6KA5 | enzyme activity, inhibitor | 10 µM | remaining activity | 2% |
| CC(C)(C)c1nc(-c2cccc(NS(=O)(=O)c3c(F)cccc3F)c2F)c(-c2ccnc(N)n2)s1 | RPS6KA5 | enzyme activity, inhibitor, radiometric | 1 µM | remaining activity | 97% |
| CN(c1ncccc1CNc1nc(Nc2ccc3c(c2)CC(=O)N3)ncc1C(F)(F)F)S(C)(=O)=O | RPS6KA5 | enzyme activity, inhibitor | 1 µM | inhibition | 31.9% |
| CNCc1ccc(-c2cc(-c3nc(-c4ccc(S(=O)(=O)C(C)C)cc4)cnc3N)on2)cc1 | RPS6KA5 | enzyme activity, inhibitor | 2 µM | inhibition | 0% |
| CN(C)c1ncc(F)c(-c2cnn3ncccc23)n1 | RPS6KA5 C-terminal kinase domain | binding, competition with immobilised ligand | 1 µM | remaining binding | 89% |
| CNC(=O)c1ccc(Nc2ncc(C(F)(F)F)c(NCc3nccnc3N(C)S(C)(=O)=O)n2)cc1 | RPS6KA5 N-terminal kinase domain | cell-free assay, competition with immobilised ligand | 0.1 µM | remaining binding | 81% |
